The text below walks through data of ChEMBL document CHEMBL3097988, “Synthesis and characterization of new N-(4-(4-chloro-1H-imidazol-1-yl)-3-methoxyphenyl)amide/sulfonamide derivatives as possible antimicrobial and antitubercular agents” (2014).

In brackets after ≈: the same amount, converted by molar mass.

Holding throughout (format): functional
One experiment has as its system Rhizopus. Description: Antimicrobial activity against Rhizopus sp. after 3 to 4 days by serial plate dilution method. The method, boiled down: (§1)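 Fungal MIC by serial plate dilution. Sabouraud agar (peptone, D-glucose, agar; pH 5.7) plates seeded with saline spore suspension, dried 1 h at 37 °C. Wells punched and filled with compound in DMSO; DMSO-only control. Triplicate plates held 3–4 days at 37 °C; inhibition zone diameter measured. Amphotericin B positive control. Tested range […] per mL.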

The subject of experiment [1] is Mycolicibacterium smegmatis. Description: Antimicrobial activity against Mycobacterium smegmatis (MC2) ATCC 19420 after 7 days by resazurin assay. To be noted: (MC2) ATCC 19420, 168 h. (Resazurin is reduced to fluorescent resorufin, in cell work by metabolically active cells.)
Experiment [2] concerns Mycobacterium tuberculosis. Description: Antimicrobial activity against Mycobacterium tuberculosis H37Rv ATCC 27294 after 7 days by resazurin assay. To be noted: H37Rv ATCC 27294, 168 h. The method, boiled down:
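Resazurin microtitre assay. Cultures were grown in Middlebrook 7H9 with 10% OADC and added to fresh medium in 96-well plates. Test compounds came from 2 mg/mL DMF stocks, with DMF-only controls. Plates were incubated 7 days at 37 °C, then resazurin was added and read after 1 h at 37 °C. MIC was the lowest concentration preventing the blue-to-pink change.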

Experiment [3] concerns Klebsiella pneumoniae. Description: Antimicrobial activity against Klebsiella pneumoniae ATCC 13883 after 16 to 18 hrs by serial plate dilution method. In a few lines:
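Bacterial MIC by serial dilution in Mueller-Hinton broth adjusted to pH 5.0 with phosphate buffer. Tubes inoculated with standardized bacterial suspension, incubated 16–18 h at 37 °C. MIC read as lowest concentration with no visible growth. Range […] per mL. DMSO as negative control, ciprofloxacin as positive control.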

Experiment [4] concerns Mycobacterium tuberculosis. Kind of experiment: Antimicrobial activity against Mycobacterium tuberculosis H37Rv ATCC 27294 at 1 to 100 ug/ml after 7 days by resazurin assay. The method, boiled down:
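Preliminary screen at three concentrations (1, 10 and 100) by resazurin microtitre assay. Cultures were grown in Middlebrook 7H9 with 10% OADC, and compounds came from 2 mg/mL DMF stocks with DMF controls. Plates were incubated 7 days at 37 °C, and resazurin colour was read after 1 h. Inhibition was scored as no blue-to-pink change.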

The subject of experiment [5] is Mycolicibacterium fortuitum. Description: Antimicrobial activity against Mycobacterium fortuitum ATCC 19542 after 7 days by resazurin assay. To be noted: ATCC 19542, 168 h.
Experiment [6] deals with Staphylococcus aureus. Kind of experiment: Antimicrobial activity against Staphylococcus aureus ATCC 25923 after 16 to 18 hrs by […].
A further experiment deals with Aspergillus flavus. Kind of experiment: Antimicrobial activity against Aspergillus flavus after 3 to 4 days by serial plate dilution method. The method, boiled down: as §1
For the next experiment, the system named is Escherichia coli. Description: Antimicrobial activity against Escherichia coli ATCC 25922 after 16 to 18 hrs by […].
The test system of a further experiment is Candida albicans. Kind of experiment: Antimicrobial activity against Candida albicans after 3 to 4 days by serial plate dilution method. The method, boiled down: as §1
For experiment [7], the system named is Klebsiella pneumoniae. Kind of experiment: Ratio of ciprofloxacin MIC to compound MIC for Klebsiella pneumoniae ATCC 13883.
Experiment [8] has as its system Staphylococcus aureus. Description: Ratio of ciprofloxacin MIC to compound MIC for Staphylococcus aureus ATCC 25923.

On to `COc1ccc(S(=O)(=O)Nc2ccc(-n3cnc(Cl)c3)c(OC)c2)cc1OC`, for which the MIC (in general, the lowest concentration found to suppress growth) against Rhizopus was determined as 128 µg/mL (≈ 302 µM); in [1], 1.25 µg/mL (≈ 2.95 µM); in experiment [2] it was 1.25 µg/mL (≈ 2.95 µM); in the experiment with Klebsiella pneumoniae [3], 256 µg/mL (≈ 604 µM); in [5] it was 1.25 µg/mL (≈ 2.95 µM); with Staphylococcus aureus [6], 256 µg/mL (≈ 604 µM). Further, the figures for the MIC against Aspergillus flavus, in the experiment with Escherichia coli and with Candida albicans were 256 µg/mL (≈ 604 µM), 128 µg/mL (≈ 302 µM) and 128 µg/mL (≈ 302 µM), respectively. Also, the “inhibition (INH)” value in [4] is on record as 90%.
As to `COc1cc(NS(=O)(=O)c2cccs2)ccc1-n1cnc(Cl)c1`, the MIC in the experiment on Rhizopus is 128 µg/mL (≈ 346 µM); in [1], 1.25 µg/mL (≈ 3.38 µM); in [2], 1.25 µg/mL (≈ 3.38 µM); in the experiment on Klebsiella pneumoniae [3], 256 µg/mL (≈ 692 µM); in experiment [5], 1.25 µg/mL (≈ 3.38 µM); against Staphylococcus aureus [6] it was 128 µg/mL (≈ 346 µM). The results for the MIC with Aspergillus flavus, with Escherichia coli and in the experiment on Candida albicans were 256 µg/mL (≈ 692 µM), 64 µg/mL (≈ 173 µM) and 64 µg/mL (≈ 173 µM), respectively. For the same compound, in experiment [4], the “inhibition (INH)” value worked out at 90%.
Consider `COc1cc(NS(=O)(=O)Cc2cccc(C(F)(F)F)c2)ccc1-n1cnc(Cl)c1`, for which the minimum inhibitory concentration (MIC) in the experiment with Rhizopus is 128 µg/mL (≈ 287 µM); in experiment [2], 1.25 µg/mL (≈ 2.8 µM); against Klebsiella pneumoniae [3], 4 µg/mL (≈ 8.97 µM); in experiment [5] it was 10 µg/mL (≈ 22.4 µM); against Staphylococcus aureus [6] it was 4 µg/mL (≈ 8.97 µM); against Aspergillus flavus it was 32 µg/mL (≈ 71.8 µM). Also, the minimal inhibitory concentration (MIC) with Escherichia coli and in the experiment on Candida albicans was 64 µg/mL (≈ 144 µM) in each case. Besides, the figures for the Ratio in the experiment with Klebsiella pneumoniae [7] and with Staphylococcus aureus [8] were 2 and 1, respectively. Moreover, the “inhibition (INH)” value in [4] is 90%.
Take `COc1cc(NS(=O)(=O)c2cc(F)cc(C(F)(F)F)c2)ccc1-n1cnc(Cl)c1`: the MIC against Rhizopus came to 16 µg/mL (≈ 35.6 µM); in experiment [1], 10 µg/mL (≈ 22.2 µM); in experiment [2], 0.625 µg/mL (≈ 1.39 µM); against Klebsiella pneumoniae [3], 8 µg/mL (≈ 17.8 µM); in experiment [5], 10 µg/mL (≈ 22.2 µM); against Staphylococcus aureus [6], 4 µg/mL (≈ 8.89 µM). Also, the MIC turned out to be 8 µg/mL (≈ 17.8 µM) in the experiment with Aspergillus flavus, 4 µg/mL (≈ 8.89 µM) in the experiment with Escherichia coli and 8 µg/mL (≈ 17.8 µM) in the experiment with Candida albicans. The Ratio in the experiment with Klebsiella pneumoniae [7] and with Staphylococcus aureus [8] was 1 throughout. Also, the “inhibition (INH)” value in [4] worked out at 95%.
In the case of `COc1cc(NS(=O)(=O)c2c(F)ccc(C(F)(F)F)c2Cl)ccc1-n1cnc(Cl)c1`, the MIC in the experiment with Rhizopus turned out to be 16 µg/mL (≈ 33 µM); in [1], 1.25 µg/mL (≈ 2.58 µM); in experiment [2], 0.625 µg/mL (≈ 1.29 µM); in the experiment with Klebsiella pneumoniae [3], 8 µg/mL (≈ 16.5 µM); in experiment [5], 10 µg/mL (≈ 20.7 µM); in the experiment with Staphylococcus aureus [6], 4 µg/mL (≈ 8.26 µM). Also, the MIC in the experiment with Aspergillus flavus was determined as 16 µg/mL (≈ 33 µM); against Escherichia coli it was 4 µg/mL (≈ 8.26 µM); in the experiment on Candida albicans, 8 µg/mL (≈ 16.5 µM). Moreover, the Ratio with Klebsiella pneumoniae [7] and in the experiment on Staphylococcus aureus [8] was 1 in each case. Moreover, the “inhibition (INH)” value in [4] was 90%.
For `COc1cc(NS(=O)(=O)c2ccc(C(F)(F)F)cc2)ccc1-n1cnc(Cl)c1`, the MIC amounted to 16 µg/mL (≈ 37.1 µM) in the experiment with Rhizopus; 1.25 µg/mL (≈ 2.89 µM) in [1]; 0.625 µg/mL (≈ 1.45 µM) in experiment [2]; 8 µg/mL (≈ 18.5 µM) in the experiment on Klebsiella pneumoniae [3]; 10 µg/mL (≈ 23.2 µM) in [5]; 4 µg/mL (≈ 9.26 µM) against Staphylococcus aureus [6]. Also, the MIC against Aspergillus flavus is 16 µg/mL (≈ 37.1 µM); against Escherichia coli it was 16 µg/mL (≈ 37.1 µM); in the experiment on Candida albicans it was 8 µg/mL (≈ 18.5 µM). In addition, the Ratio in the experiment on Klebsiella pneumoniae [7] and in the experiment on Staphylococcus aureus [8] was 1 each time. Besides, the “inhibition (INH)” value in [4] amounted to 95%.
Take `COc1cc(NS(=O)(=O)c2ccc([N+](=O)[O-])cc2)ccc1-n1cnc(Cl)c1`: the MIC with Rhizopus stood at 64 µg/mL (≈ 157 µM); in experiment [1] it was 10 µg/mL (≈ 24.5 µM); in experiment [2], 0.625 µg/mL (≈ 1.53 µM); against Klebsiella pneumoniae [3], 64 µg/mL (≈ 157 µM); in [5], 1.25 µg/mL (≈ 3.06 µM); against Staphylococcus aureus [6], 128 µg/mL (≈ 313 µM). Moreover, the minimal inhibitory concentration (MIC) in the experiment on Aspergillus flavus came out at 128 µg/mL (≈ 313 µM); against Escherichia coli, 128 µg/mL (≈ 313 µM); against Candida albicans, 256 µg/mL (≈ 626 µM). The “inhibition (INH)” value in [4] was 90%.
Consider `COc1cc(NC(=O)c2ccc([N+](=O)[O-])cc2)ccc1-n1cnc(Cl)c1`, for which the MIC in the experiment on Rhizopus is 256 µg/mL (≈ 687 µM); in experiment [1], 2.5 µg/mL (≈ 6.71 µM); in [2] it was 1.25 µg/mL (≈ 3.35 µM); against Klebsiella pneumoniae [3], > 256 µg/mL; in experiment [5], 1.25 µg/mL (≈ 3.35 µM); against Staphylococcus aureus [6], 256 µg/mL (≈ 687 µM). Further, the MIC against Aspergillus flavus, with Escherichia coli and against Candida albicans was > 256 µg/mL in each case. The “inhibition (INH)” value in experiment [4] is <90%.
As for `COc1cc(NC(=O)Cc2cccc(C(F)(F)F)c2)ccc1-n1cnc(Cl)c1`, the minimal inhibitory concentration (MIC) is > 256 µg/mL with Rhizopus; 10 µg/mL (≈ 24.4 µM) in experiment [1]; 2.5 µg/mL (≈ 6.1 µM) in [2]; 64 µg/mL (≈ 156 µM) against Klebsiella pneumoniae [3]; 10 µg/mL (≈ 24.4 µM) in experiment [5]; 128 µg/mL (≈ 312 µM) against Staphylococcus aureus [6]. For the same compound, the MIC with Aspergillus flavus was determined as 256 µg/mL (≈ 625 µM); with Escherichia coli, 256 µg/mL (≈ 625 µM); against Candida albicans it was 128 µg/mL (≈ 312 µM). The “inhibition (INH)” value in [4] is recorded as <90%.
As for `COc1cc(NC(=O)c2cccs2)ccc1-n1cnc(Cl)c1`, the MIC in the experiment with Rhizopus came to 32 µg/mL (≈ 95.9 µM); in [1], 1.25 µg/mL (≈ 3.74 µM); in experiment [2], 5 µg/mL (≈ 15 µM); in the experiment with Klebsiella pneumoniae [3] it was 64 µg/mL (≈ 192 µM); in experiment [5], 2.5 µg/mL (≈ 7.49 µM); with Staphylococcus aureus [6], 128 µg/mL (≈ 383 µM). In addition, the MIC with Aspergillus flavus is 64 µg/mL (≈ 192 µM); with Escherichia coli, 128 µg/mL (≈ 383 µM); in the experiment with Candida albicans it was 256 µg/mL (≈ 767 µM). Besides, the “inhibition (INH)” value in [4] was found to be 90%.
For the compound `COc1cc(NC(=O)c2ccc(C(F)(F)F)cc2)ccc1-n1cnc(Cl)c1`, the MIC was 64 µg/mL (≈ 162 µM) with Rhizopus; 2.5 µg/mL (≈ 6.32 µM) in experiment [1]; 1.25 µg/mL (≈ 3.16 µM) in [2]; 64 µg/mL (≈ 162 µM) against Klebsiella pneumoniae [3]; 1.25 µg/mL (≈ 3.16 µM) in experiment [5]; 128 µg/mL (≈ 323 µM) against Staphylococcus aureus [6]. Besides, the MIC with Aspergillus flavus was found to be 128 µg/mL (≈ 323 µM); against Escherichia coli, 64 µg/mL (≈ 162 µM); against Candida albicans it was 32 µg/mL (≈ 80.9 µM). The “inhibition (INH)” value in experiment [4] is 90%.
